Measured values as given in ChEMBL document CHEMBL4622976, “Development of pH/Glutathione-Responsive Theranostic Agents Activated by Glutathione S-Transferase π for Human Colon Cancer” (J Med Chem, 2020).
The source made the active and inactive calls. The calls are words filed in the database; no cut-off is given here.

Tests used:
HT-29 [1] = assay: Antiproliferative activity against human HT-29 cells by MTT assay; type: functional, cell-based
Outline: (§1)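 MTT assay. Cells were grown in DMEM/RPMI 1640 with 10% FBS, penicillin and streptomycin at 37 °C under 5% CO2. After a PBS wash, cells got 0.5 mg/mL MTT for 3 h at 37 °C. Formazan was dissolved in DMSO and absorbance read at 570 nm. Inhibition was expressed as a percentage and IC50 calculated. Means ± SD come from three separate experiments.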

HepG2 = assay: Antiproliferative activity against human HepG2 cells by MTT assay; type: functional, cell-based; outline: as §1
[2] = Antiproliferative activity against rat 9L-2 cells by MTT assay; type: functional, cell-based; outline: as §1
[3] = Cytotoxicity against human CCD-841 cells by MTT assay; type: cell-based; outline: as §1
HT-29 [4] = assay: Induction of apoptosis in human HT-29 cells at 10 uM incubated for 72 hrs by FITC-AnnexinV/PI staining based flow cytometry relative to control; type: functional
Outline: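 HT29 cells cultured 12 h, then exposed to compound or vehicle for 72 h. Harvested cells stained with Annexin V plus a viability dye for 15 min at 37 °C. Percentage of apoptotic cells determined by flow cytometry; means ± SD from three separate experiments, compared with control.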

HT-29 [5] = assay: Induction of apoptosis in human HT-29 cells assessed as increase in Bax protein level at 10 uM incubated for 72 hrs by Western blot analysis; type: functional, cell-based
Outline: (§2)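 HT29 cells (1.5 × 10^5/mL) treated 72 h with compound or vehicle. Lysates loaded at 0.05 mg/lane on 12% SDS-PAGE, transferred to nitrocellulose, blocked in 5% non-fat milk. Probed with antibodies to Bax, Bcl-2, cleaved caspase-3, cleaved PARP, LC3, p62 and beclin-1. Bands quantified relative to β-actin; three independent assays, means ± SD.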

HT-29 [6] = assay: Induction of apoptosis in human HT-29 cells assessed as reduction in Bcl2 protein level at 10 uM incubated for 72 hrs by Western blot analysis; type: functional, cell-based; outline: as §2
HT-29 [7] = assay: Induction of apoptosis in human HT-29 cells assessed as increase in cleaved PARP protein level at 10 uM incubated for 72 hrs by Western blot analysis; type: functional, cell-based; outline: as §2
HT-29 [8] = assay: Induction of apoptosis in human HT-29 cells assessed as increase in cleaved caspase-3 protein level at 10 uM incubated for 72 hrs by Western blot analysis; type: functional, cell-based; outline: as §2
HT-29 [9] = assay: Induction of autophagy in human HT-29 cells assessed as increase in LC3-II protein level at 10 uM incubated for 72 hrs by Western blot analysis; type: functional, cell-based; outline: as §2
HT-29 [10] = assay: Induction of autophagy in human HT-29 cells assessed as increase in Beclin-1 protein level at 10 uM incubated for 72 hrs by Western blot analysis; type: functional, cell-based; outline: as §2
HT-29 [11] = assay: Induction of autophagy in human HT-29 cells assessed as reduction in p62 protein level at 10 uM incubated for 72 hrs by Western blot analysis; type: functional, cell-based; outline: as §2
HT-29 [12] = assay: Antitumor activity against human HT-29 cells xenografted in nude BALB/c mouse assessed as reduction in tumor volume at 40 mg/kg, ip dosed every day for 21 days; type: functional, organism-based
HT-29 [13] = assay: Antitumor activity against human HT-29 cells xenografted in nude BALB/c mouse assessed as tumor weight level at 40 mg/kg, ip dosed every day for 21 days (reference value: 1.49 +/- 0.27 g); type: functional
HT-29 [14] = assay: Induction of apoptosis in human HT-29 cells at 2.5 uM incubated for 72 hrs by FITC-AnnexinV/PI staining based flow cytometry relative to control; type: functional
Outline: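 HT29 cells were cultured 12 h, then exposed to compound (0.4, 1.0, 2.5 µM) or vehicle for 72 h. Harvested cells were stained with Annexin V and PI, and apoptotic cell percentages measured by flow cytometry. Means ± SD come from three separate experiments.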

HT-29 [15] = assay: Induction of apoptosis in human HT-29 cells assessed as increase in Bax protein level at 2.5 uM incubated for 72 hrs by Western blot analysis; type: functional, cell-based
Outline: (§3)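 HT29 cells (1.5×10^5/mL) were treated for 72 h and lysed. Lysate (0.05 mg/lane) was run on 12% SDS-PAGE and transferred to nitrocellulose. After blocking in 5% non-fat milk, blots were probed for Bax, Bcl-2, cleaved caspase-3, cleaved PARP, LC3, p62 and beclin-1. Levels were normalised to β-actin, and means ± SD taken from three independent assays.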

HT-29 [16] = assay: Induction of apoptosis in human HT-29 cells assessed as reduction in Bcl2 protein level at 2.5 uM incubated for 72 hrs by Western blot analysis; type: functional, cell-based; outline: as §3
HT-29 [17] = assay: Induction of apoptosis in human HT-29 cells assessed as increase in cleaved PARP protein level at 2.5 uM incubated for 72 hrs by Western blot analysis; type: functional, cell-based; outline: as §3
HT-29 [18] = assay: Induction of apoptosis in human HT-29 cells assessed as increase in cleaved caspase-3 protein level at 2.5 uM incubated for 72 hrs by Western blot analysis; type: functional, cell-based; outline: as §3
HT-29 [19] = assay: Induction of autophagy in human HT-29 cells assessed as increase in LC3-II protein level at 2.5 uM incubated for 72 hrs by Western blot analysis; type: functional, cell-based; outline: as §3
HT-29 [20] = assay: Induction of autophagy in human HT-29 cells assessed as increase in Beclin-1 protein level at 2.5 uM incubated for 72 hrs by Western blot analysis; type: functional, cell-based; outline: as §3
HT-29 [21] = assay: Induction of autophagy in human HT-29 cells assessed as reduction in p62 protein level at 2.5 uM incubated for 72 hrs by Western blot analysis; type: functional, cell-based
Outline: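 HT29 cells (1.5×10^5/mL) exposed to compound or vehicle for 72 h, then lysed. Lysates (0.05 mg/lane) run on 12% SDS-PAGE, transferred to nitrocellulose, blocked with 5% non-fat milk and probed for LC3, p62, beclin-1 and β-actin. Bands quantified relative to β-actin, with LC3-II/LC3-I ratio also calculated; means ± SD from three independent assays.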

[22] = Dissociation constant, pKa of the compound; type: physicochemical

**Q.** For `COc1ccc2c(c1)[nH]c1c(C)nccc12` [HARMINE], which IC50 (HT-29 [1]) is on record?
**A.** 41.8 µM

**Q.** What about the IC50 (HepG2) of the same molecule?
**A.** 49.6 µM

**Q.** And the IC50 [2]?
**A.** 47.8 µM

**Q.** What about the IC50 [3] of the same molecule?
**A.** > 50 µM

**Q.** And the Activity (HT-29 [4])?
**A.** 20.9%

**Q.** And the Activity (HT-29 [5])?
**A.** Active

**Q.** What about the Activity (HT-29 [6]) of the same molecule?
**A.** Active

**Q.** And the Activity (HT-29 [7])?
**A.** Active

**Q.** And the Activity (HT-29 [8])?
**A.** Active

**Q.** And the Activity (HT-29 [9])?
**A.** Active

**Q.** What about the Activity (HT-29 [10]) of the same molecule?
**A.** Active

**Q.** And the Activity (HT-29 [11])?
**A.** Active

**Q.** For `COc1cc(-c2nc(N)cc3c2[nH]c2ccccc23)cc(OC)c1OC`, which IC50 (HT-29 [1]) is on record?
**A.** 13.5 µM

**Q.** And the IC50 (HepG2)?
**A.** 17.1 µM

**Q.** Which IC50 (HT-29 [1]) does the source give for `C/C=C/C(=O)OCC1=CCCCC1=O` here?
**A.** 4.37 µM

**Q.** What about the IC50 (HepG2) of the same molecule?
**A.** 5.93 µM

**Q.** And the IC50 [2]?
**A.** 7.79 µM

**Q.** What about the IC50 [3] of the same molecule?
**A.** 7.83 µM

**Q.** What about the Activity (HT-29 [12]) of the same molecule?
**A.** Active

**Q.** And the Activity (HT-29 [13])?
**A.** 0.81 g

**Q.** And the Activity (HT-29 [14])?
**A.** 28.8%

**Q.** And the Activity (HT-29 [15])?
**A.** Active

**Q.** And the Activity (HT-29 [16])?
**A.** Active

**Q.** And the Activity (HT-29 [17])?
**A.** Active

**Q.** And the Activity (HT-29 [18])?
**A.** Active

**Q.** What about the Activity (HT-29 [19]) of the same molecule?
**A.** Active

**Q.** What about the Activity (HT-29 [20]) of the same molecule?
**A.** Active

**Q.** And the Activity (HT-29 [21])?
**A.** Active

**Q.** For `COc1cc(-c2nc(N(C(=O)OCC3=CCCCC3=O)C(=O)OCC3=CCCCC3=O)cc3c2[nH]c2ccccc23)cc(OC)c1OC`, which pKa [22] is on record?
**A.** 5.3

**Q.** And the IC50 (HT-29 [1])?
**A.** 1.45 µM

**Q.** And the IC50 (HepG2)?
**A.** 2.69 µM

**Q.** And the IC50 [2]?
**A.** 4.85 µM

**Q.** What about the IC50 [3] of the same molecule?
**A.** 28.1 µM
